According to ChEMBL document CHEMBL1123858, “Synthesis and gastrointestinal pharmacology of a 3E,5Z diene analogue of misoprostol” (1987):

Tests used:
Canis familiaris [1] = assay: Tested for gastric antisecretory activity in histamine-stimulated gastric fistula dogs by intragastric administration; format: functional; settings: Canis lupus familiaris, Stomach, po
Procedure, shortened: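 Conscious adult female beagles (6–12 kg) with simple gastric fistulas, fasted 18 h. After a 30-min basal period, drug given intragastrically via dosing plug with cannula closed 30 min, then histamine infused at 15 µg kg-1 h-1. Juice collected every 30 min for 4 h and titrated with 0.1 N NaOH to pH 7.0. ED50 is 50% inhibition of 4-h total acid output, from three-dose curves.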

Canis familiaris [2] = assay: Tested for relative antisecretory potency in histamine-stimulated gastric fistula dogs by intragastric administration; value ranges from (0.13-0.48); format: functional; settings: Canis lupus familiaris, Stomach, po
Procedure, shortened: (§1)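 Gastric fistula beagles given drug intragastrically, then histamine infused at 15 µg kg-1 h-1. Total acid output collected over 4 h by NaOH titration to pH 7.0, and percent inhibition curves built. Relative antisecretory potency and its limits were computed by bioassay statistical analysis of these dose-response data.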

Canis familiaris [3] = species on record: Canis familiaris; assay: Activity ratio ED50 of diarrhea to ED50 of antisecretory in histamine -stimulated gastric fistula dogs; format: functional, Canis lupus familiaris, Stomach
Procedure, shortened: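 Ratio of the 8-h rat diarrhea ED50 to the dog antisecretory ED50. Diarrhea: fasted (24 h) male Charles River rats (210–230 g; n = 6–12) given logarithmically graded oral doses and scored all-or-none hourly to 8 h, with ED50 from a maximum-likelihood logistic model. Antisecretory ED50: intragastric dosing in histamine-infused gastric fistula dogs, from 4-h acid output.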

Canis familiaris [4] = assay: Tested for relative antisecretory potency in histamine-stimulated gastric fistula dogs by intragastric administration; value ranges from (0.53-1.76); format: functional; settings: Canis lupus familiaris, Stomach, po; procedure, shortened: as §1
Canis familiaris [5] = assay: Tested for relative antisecretory potency in histamine-stimulated gastric fistula dogs by intragastric administration; format: functional; settings: Canis lupus familiaris, Stomach, po; procedure, shortened: as §1
Canis familiaris [6] = assay: Tested for gastric antisecretory activity in histamine-stimulated Heidenhain pouch dogs by intravenous administration; format: functional; settings: Canis lupus familiaris, Stomach

SMILES	ED50 (Canis familiaris [1])	relative potency (Canis familiaris [2])	Ratio (Canis familiaris [3])	relative potency (Canis familiaris [4])	relative potency (Canis familiaris [5])	ED50 (Canis familiaris [6])
CCCCC(C)(O)C/C=C/[C@H]1[C@H](O)CC(=O)[C@@H]1CCCCCCC(=O)OC (stereo not given in full) [MISOPROSTOL]	0.28 µg/kg	0.26	1364	–	–	–
CCCCC(C)(O)C/C=C/[C@H]1[C@H](O)CC(=O)[C@@H]1C/C=C\C=C/CC(=O)OC.CCCCC(C)(O)C/C=C/[C@H]1[C@H](O)CC(=O)[C@@H]1C/C=C\C=C\CC(=O)OC (mixture of isomers)	0.08 µg/kg	–	8025	0.95	–	–
CCCCC(C)(O)C/C=C/[C@H]1[C@H](O)CC(=O)[C@@H]1C/C=C\C=C\CC(=O)OC (stereo not given in full)	0.08 µg/kg	–	1638	–	1	–
CCCCC(C)(O)C/C=C/[C@H]1[C@H](O)CC(=O)[C@@H]1CC#C/C=C/CC(=O)OC (stereo not given in full)	–	–	–	–	–	> 1 µg/kg
